Measurements published in ChEMBL document CHEMBL1126773, “Synthesis, physicochemical properties, and biological evaluation of N-substituted 2-alkyl-3-hydroxy-4(1H)-pyridinones: orally active iron chelators with clinical potential” (J Med Chem, 1993).

Experiments:
[1] = Acid dissociation constant (pKa1) was determined; assay type: physicochemical; conditions: for pKa: read-out: pKa1
Outline: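 Simultaneous spectrophotometric/potentiometric titration of the ligand. Temperature held at 22.5 ± 0.1 °C, ionic strength 0.1 with KNO3. pKa values were obtained by global optimization across titrations at several ligand concentrations.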

[2] = Partition coefficient (logD7.4); assay type: physicochemical; conditions: octanol/water, pH 7.4
Outline: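 Automated filter-probe partitioning between MOPS buffer (50 mM, pH 7.4) and octan-1-ol, each phase pre-equilibrated with the other and purged with nitrogen. UV absorbance was read until stable, then octanol was added in at least 10 aliquots. An estimate came from each addition, giving a mean and standard deviation.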

[3] = Logarithm of cumulative stability constant was determined
[4] = Acid dissociation constant (pKa2) was determined
[5] = Percentage of release of lactic dehydrogenase from rat hepatocytes; assay type: functional, Hepatocyte
Outline: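 Primary rat hepatocytes were plated at 1 × 10⁶/dish, pulsed 17 h with human diferric ⁵⁹Fe-transferrin (100 µg/mL), washed, then exposed to chelators in triplicate. LDH was measured in the supernatant at 6 h.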

[6] = species: Rattus norvegicus; test: Percentage of mobilization of iron in 2 hours from rat hepatocytes; assay type: functional, Hepatocyte
[7] = biological target: Serotransferrin (Homo sapiens) (UniProt P02787); test: Percentage of removal of iron from iron-protein-transferrin; assay type: functional; set-up: concentration or dose not given beside the values
Chain of Serotransferrin (Homo sapiens) (P02787 whole entry): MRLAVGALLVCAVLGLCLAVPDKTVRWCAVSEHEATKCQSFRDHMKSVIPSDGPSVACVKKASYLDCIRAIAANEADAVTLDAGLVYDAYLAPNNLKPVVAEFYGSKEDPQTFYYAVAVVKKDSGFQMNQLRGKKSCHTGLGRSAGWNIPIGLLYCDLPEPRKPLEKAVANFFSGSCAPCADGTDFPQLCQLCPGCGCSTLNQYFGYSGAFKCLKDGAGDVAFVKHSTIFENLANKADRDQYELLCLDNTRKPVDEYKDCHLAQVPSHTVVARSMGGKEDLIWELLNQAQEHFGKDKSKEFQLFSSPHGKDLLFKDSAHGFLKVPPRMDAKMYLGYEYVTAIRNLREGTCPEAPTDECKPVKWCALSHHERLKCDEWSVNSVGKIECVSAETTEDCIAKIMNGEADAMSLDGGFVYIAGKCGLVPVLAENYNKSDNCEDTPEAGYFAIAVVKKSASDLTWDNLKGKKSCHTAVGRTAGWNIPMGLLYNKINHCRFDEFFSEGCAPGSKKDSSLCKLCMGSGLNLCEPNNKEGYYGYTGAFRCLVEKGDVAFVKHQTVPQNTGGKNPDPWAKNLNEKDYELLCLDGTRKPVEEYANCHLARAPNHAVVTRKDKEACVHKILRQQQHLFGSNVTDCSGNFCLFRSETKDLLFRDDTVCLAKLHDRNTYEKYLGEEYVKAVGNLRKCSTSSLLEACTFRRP
Outline: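 Human transferrin, Fe(III)-loaded (50 μM), was mixed with chelator (100 μM) in MOPS (0.05 M, pH 7.4, 25 °C) with 25 mM NaHCO3. Absorbance at 400–500 nm was scanned every 2 min for 10 min, then every 5 min up to 3 h.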

[8] = species: Equus caballus; test: Percentage of removal of iron from iron-protein-ferritin; assay type: functional; set-up: concentration or dose not given beside the values
Outline: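 Horse spleen ferritin (iron cores equivalent to 450 μM) was incubated with chelator (5 mM) in HEPES (0.1 M, pH 7.2) at 37 °C for up to 36 h. Samples were ultrafiltered to separate the Fe(III) complex, and the filtrate absorbance was read (450 nm; concentrations from ε max).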

CCn1ccc(=O)c(O)c1C
pKa [1]: 3.65 | logD [2]: -0.31 | Log beta3 [3]: 37.7 | pKa ([4]; pKa2): 9.88

CCNC(=O)CCn1ccc(=O)c(O)c1C
logD [2]: -0.818

CCc1c(O)c(=O)ccn1C(C)C
logD [2]: 0.732

Cc1nccc(O)c1O
pKa [1]: 3.7 | logD [2]: -0.495 | Log beta3 [3]: 37.2 | pKa ([4]; pKa2): 9.76

CCc1nccc(O)c1O
logD [2]: 0.0453

Oc1ccncc1O
pKa1 [1]: 3.6 | pKa [1]: 3.34 | pKa2 [4]: 9.6 | pKa ([4]; pKa2): 9.01

Cc1c(O)c(=O)ccn1CCC(=O)N(C)C
logD [2]: -1.16

CCN(CC)C(=O)CCn1ccc(=O)c(O)c1C
logD [2]: -0.361

CCn1cccc(O)c1=O
Activity [5]: 102% | Activity [6]: 115% | Log beta3 [3]: 32

CC(=O)NO [ACETOHYDROXAMIC ACID]
Log beta3 [3]: 28.3 | pKa ([4]; pKa2): 9.4

CCCCn1ccc(=O)c(O)c1C
pKa [1]: 3.62 | Activity [7]: 52% | logD [2]: 0.703 | pKa ([4]; pKa2): 9.87

COCC(C)n1ccc(=O)c(O)c1C (stereo not drawn)
logD [2]: -0.26

CCCCCCn1ccc(=O)c(O)c1C
logD [2]: 1.9

CCOCCCn1ccc(=O)c(O)c1C
Activity [7]: 49% | logD [2]: 0.121

Oc1cccc2cccnc12 [OXYQUINOLINE]
Activity [5]: 260% | Activity [6]: 110% | Log beta3 [3]: 37

CC(=O)N(O)CCCCCNC(=O)CCC(=O)N(O)CCCCCNC(=O)CCC(=O)N(O)CCCCCN
Activity [7]: 5% | Activity [8]: 11%

CCCn1ccc(=O)c(O)c1CC
logD [2]: 0.702

Cc1c(O)c(=O)ccn1CCCC(=O)O
Activity [7]: 53% | Activity [8]: 12%

CCCCCCCCn1ccc(=O)c(O)c1C
logD [2]: 2.88

Cc1c(O)c(=O)ccn1C(C)C
Activity [7]: 51% | logD [2]: 0.0492 | Activity [8]: 26%

Cc1c(O)c(=O)ccn1C [DEFERIPRONE]
Activity [7]: 54% | logD [2]: -0.77 | Activity [8]: 34% | Log beta3 [3]: 37.2

CCc1c(O)c(=O)ccn1C
logD [2]: -0.205

O/N=C/c1ccccn1
Activity [5]: 108% | Activity [6]: 108% | Log beta3 [3]: 30

CCOCCCn1ccc(=O)c(O)c1CC
logD [2]: 0.716

Cc1c(O)c(=O)ccn1CCO
Activity [7]: 47% | logD [2]: -1.1 | Activity [8]: 29%

CCCCCCn1ccc(=O)c(O)c1CC
logD [2]: 2.28

Oc1ccccc1O [CATECHOL]
pKa [1]: 9.2 | Log beta3 [3]: 44.9 | pKa [4]: 13.3

Cc1c(O)c(=O)ccn1CCCN
logD [2]: -2.1

CCCn1ccc(=O)c(O)c1C
Activity [5]: 105% | pKa [1]: 3.62 | Activity [6]: 252% | Activity [7]: 52% | Activity [8]: 28% | Log beta3 [3]: 37.7 | pKa ([4]; pKa2): 9.92

Cc1c(O)c(=O)ccn1CCCCO
logD [2]: -0.742

Cc1c(O)c(=O)ccn1CCC(=O)NC(C)C
logD [2]: -0.471

CCCCn1ccc(=O)c(O)c1CC
logD [2]: 1.22

CCc1c(O)c(=O)ccn1CCOC
logD [2]: 0.0414

CCCNC(=O)CCn1ccc(=O)c(O)c1C
logD [2]: -0.396

Cc1c(O)c(=O)ccn1CCN
Activity [7]: 56% | logD [2]: -1.55 | Activity [8]: 23%

CNC(=O)CCn1ccc(=O)c(O)c1C
logD [2]: -1.1

CCc1c(O)c(=O)ccn1CCO
logD [2]: -0.658

COCCn1ccc(=O)c(O)c1C
Activity [7]: 55% | logD [2]: -0.409 | Activity [8]: 28%

CCc1c(O)c(=O)ccn1CC
logD [2]: 0.25

CCCCCn1ccc(=O)c(O)c1C
logD [2]: 1.24

Cc1c(O)c(=O)ccn1CCCO
logD [2]: -0.879

CCN(C)C(=O)CCn1ccc(=O)c(O)c1C
logD [2]: -0.686
